From ChEMBL document CHEMBL3580560, “Isolation, Structural Modification, and HIV Inhibition of Pentacyclic Lupane-Type Triterpenoids from Cassine xylocarpa and Maytenus cuzcoina” (J Nat Prod, 2015) come the findings set out here.

Data set [1] can be described thus: Selectivity index, ratio of CC50 for mock-infected human MT2 cells to IC50 for HIV1 NL4.3-Ren infected in human MT2 cells. It is filed as functional.
The nature of data set [2]: Cytotoxicity against mock-infected human MT2 cells assessed as reduction in cell viability incubated for 48 hrs by cell-titer Glo assay. It is filed as cell-based. In short, it runs like this:
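Uninfected MT-2 cells received RPMI medium instead of viral supernatant and were treated in parallel with the same fivefold dilutions (100–0.032 μM). […] Values are the mean of at least three independent experiments.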

Data set [3] has as its system Human immunodeficiency virus 1. Kind of data set: Antiviral activity against HIV1 NL4.3-Ren infected in human MT2 cells assessed as inhibition of viral growth by measuring relative luminescence units at 10 uM measured 48 hrs post infection by luminometry relative to untreated control. Also on record: scale not given: the % may be the effect or the level left. It is filed as functional.

Data set [4] has as its system Human immunodeficiency virus 1. The data set is described as follows: Antiviral activity against HIV1 NL4.3-Ren infected in human MT2 cells assessed as inhibition of viral growth measured 48 hrs post infection by luminometry. It is filed as functional, organism-based. To be noted: Human immunodeficiency virus 1, NL4.3-Ren, MT2, 48 h. In short, it runs like this:
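MT-2 cells infected with X4-tropic HIV-1 NL4.3-Ren supernatant produced in 293T cells. Fivefold serial dilutions from 100 to 0.032 μM were tested. At 48 h postinfection, cells were lysed and Renilla luciferase RLU were measured. IC50 was fitted from the dose–response curve; values are the mean of at least three independent experiments.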

In data set [5] the test system is Human immunodeficiency virus 1. Kind of data set: Antiviral activity against HIV1 NL4.3-Ren infected in human MT2 cells assessed as inhibition of viral growth at 10 uM measured 48 hrs post infection by luminometry. To be noted: Human immunodeficiency virus 1, NL4.3-Ren, MT2, 48 h. The class given is functional.

SMILES strings stand for the structures.

What is called CC50 is the concentration that lowers cell viability or growth by half. As usually defined, the IC50 is the point on the concentration scale where inhibition reaches its midpoint. For orientation: inhibition means the drop in the measured response relative to a control, in per cent. As to `C=C(C=O)[C@@H]1CC[C@]2(C)CC[C@]3(C)[C@H](CC[C@@H]4[C@@]5(C)CCC(=O)C(C)(C)[C@@H]5CC[C@]43C)[C@@H]12`, the “Ratio CC50/IC50” value in data set [1] is reported as 4.2. In addition, the CC50 at 48 h in data set [2] was 5.7 µM. In addition, the Activity in data set [3] was 0%. Also, the IC50 in data set [4] stood at 1.4 µM. Besides, in data set [5], the inhibition at 10 µM was greater than 50%.
Turning to `C=C(C=O)[C@@H]1CC[C@]2(C)CC[C@]3(C)[C@H](CC[C@@H]4[C@@]5(C)CCC(=O)C(C)(C)[C@@H]5[C@H](O)C[C@]43C)[C@@H]12`, the “Ratio CC50/IC50” value in data set [1] was found to be 1.3. Besides, the CC50 at 48 h in data set [2] worked out at 10.4 µM. Also, in data set [3], the Activity is 5%. Further, the IC50 in data set [4] was determined as 7.9 µM. Besides, the inhibition at 10 µM in data set [5] was greater than 50%.
`C=C(C=O)[C@@H]1CC[C@]2(COC(C)=O)CC[C@]3(C)[C@H](CC[C@@H]4[C@@]5(C)CC[C@H](O)C(C)(C)[C@@H]5CC[C@]43C)[C@@H]12`: in data set [1], the “Ratio CC50/IC50” value is recorded as 8.2. The CC50 at 48 h in data set [2] is 14.2 µM. The Activity in data set [3] is on record as 0%. Besides, in data set [4], the IC50 stood at 1.7 µM. Also, in data set [5], the inhibition at 10 µM is greater than 50%.
Consider `C=C(C)[C@@H]1CC[C@]2(C)CC[C@]3(C)[C@H](CC[C@@H]4[C@@]5(CO)CC[C@H](O)C(C)(C)[C@@H]5CC[C@]43C)[C@@H]12`, for which the “Ratio CC50/IC50” value in data set [1] was 2.9. Moreover, the CC50 at 48 h in data set [2] came to 20 µM. Further, the IC50 in data set [4] amounted to 6.9 µM. Moreover, the inhibition at 10 µM in data set [5] is greater than 50%.
The corresponding values for `C=C(C)[C@@H]1CC[C@]2(C=O)CC[C@]3(C)[C@H](CC[C@@H]4[C@@]5(C)CCC(=O)C(C)(C)[C@@H]5CC[C@]43C)[C@@H]12` [BETULONAL] are 4.8, 20 µM, 4.2 µM and greater than 50%.
The corresponding values for `C=C(C)[C@@H]1CC[C@]2(C(=O)O)CC[C@]3(C)[C@H](CC[C@@H]4[C@@]5(C)CC[C@H](OC(=O)CC(C)(C)C(=O)O)C(C)(C)[C@@H]5CC[C@]43C)[C@@H]12` [BEVIRIMAT] are greater than 1000, greater than 10 µM, 0.01 µM and greater than 50%.
The corresponding values for `CC(C)(O)[C@@H]1CC[C@]2(C)CC[C@]3(C)[C@H](CC[C@@H]4[C@@]5(C)CCC(=O)C(C)(C)[C@@H]5[C@H](O)C[C@]43C)[C@@H]12` are greater than 14.3, greater than 100 µM, 7 µM and greater than 50%.
Turning to `C=C1C(=O)O[C@@H]2C[C@]3(C)CC[C@]4(C)[C@H](CC[C@@H]5[C@@]6(C)CCC(=O)C(C)(C)[C@@H]6CC[C@]54C)[C@H]3[C@H]12` [OCHRACEOLIDE A], in data set [1], the “Ratio CC50/IC50” value was greater than 2.6. Moreover, the CC50 at 48 h in data set [2] was greater than 100 µM. For the same compound, in data set [4], the IC50 worked out at 39 µM. The inhibition at 10 µM in data set [5] was greater than 50%.
The matching figures for `C=C(C)[C@@H]1CC[C@]2(C)CC[C@]3(C)[C@H](C[C@@H](O)[C@@H]4[C@@]5(C)C=CC(=O)C(C)(C)[C@@H]5CC[C@]43C)[C@@H]12`: 6.9, 60.4 µM, 8.7 µM and greater than 50%.
On to `C=C(CO)[C@@H]1CC[C@]2(C)CC[C@]3(C)[C@H](CC[C@@H]4[C@@]5(C)CCC(=O)C(C)(C)[C@@H]5[C@H](O)C[C@]43C)[C@@H]12`, for which the “Ratio CC50/IC50” value in data set [1] is recorded as 2.1. Moreover, in data set [2], the CC50 at 48 h was found to be 20 µM. In data set [4], the IC50 was 9.5 µM. Also, the inhibition at 10 µM in data set [5] was greater than 50%.
The corresponding values for `C=C(C)[C@@H]1CC[C@]2(COC(C)=O)CC[C@]3(C)[C@H](CC[C@@H]4[C@@]5(C)CCC(=O)C(C)(C)[C@@H]5CC[C@]43C)[C@@H]12` are 1.5, 20 µM, 13.4 µM and greater than 50%.
